A selection: hits, their analogues and other compounds. The true share with any hit is near 6.6%.
H69AR growth 86K: growth inhibitors of human H69AR lung tumor cells; viability, % at 10 µM; H69AR lung tumor viability, ATP luminescence, 72 h; stronger effect = lower value; 6% of 85,000 active; AID 598;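 active = viability at or below 40%; inactive = viability above 40%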;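 note: multidrug resistant small cell line overexpressing MRP-1 efflux transporter; 100% = mean luminescence of untreated control wells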
Jurkat viability: cytotoxicity toward Jurkat cells; Jurkat E6.1 viability, ATP luminescence, 48 h; inhibition, % at 4 µM; 1.2% of 56,000 active;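 active = inhibition above the mean inhibition of all tested compounds plus 3 SD, cut at about 28% in these data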
Lung fibro prol: blocks proliferation of human lung fibroblasts; LL 47 human lung fibroblast viability, ATP luminescence; stronger effect = lower value; viability, % at 10 µM; 1.1% of 85,000 active;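 active = viability at or below 50% in the single dose screen; inactive = viability above 50%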;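 note: compound exposure lasted 72 h before the ATP readout; 100% = median luminescence of untreated cell-only wells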
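Material: human LL 47 lung fibroblast cells; quantity: 1,150 cells/well; medium: IMEM plus 15% FBS; doses: 0.1% DMSO in all compound wells; timing: overnight attachment after seeding, then 72 h compound exposure at 37 °C; detection: CellTiter-Glo luminescence; measure: % viability of median cell-only signal; controls: cell-only wells, no compound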
HUVEC inhibit: human endothelial cell proliferation inhibition | HUVEC proliferation, CellTiter-Glo luminescence, 72 h; stronger effect = lower value | viability, % at 10 µM (by protocol) | 1.1% of 86,000 active;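 active = viability at or below 30%; inactive = viability above 30%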;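 note: 100% = median luminescence of DMSO-only cell control wells on each plate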
Starred values were filed as active, the others as inactive.

For Cc1ccc(S(=O)(=O)NCCCOC(=O)Nc2ccncc2)cc1 the results were H69AR growth 86K 84, Jurkat viability 0, Lung fibro prol 93 and HUVEC inhibit 98.
For Cc1ccc(OC2=NS(=O)(=O)c3ccccc32)cc1 the results were H69AR growth 86K 31*, Lung fibro prol 102 and HUVEC inhibit 80.
Screening O=S(=O)(c1ccc(NCCc2c[nH]c3ccccc23)nc1)N1CCOCC1 returned H69AR growth 86K 74, Jurkat viability 3, Lung fibro prol 95 and HUVEC inhibit 82.
For O=C(Nc1ccc(N2CCCCC2)c(Cl)c1)c1cccnc1 the results were H69AR growth 86K 74, Jurkat viability 33*, Lung fibro prol 74 and HUVEC inhibit 67.
Screening CCOc1c(Br)ccc2c1sc1nc[nH]c(=O)c12 returned H69AR growth 86K 79, Jurkat viability 0, Lung fibro prol 99 and HUVEC inhibit 26*.
COc1ccc(OCCn2cc(/C(N)=N/O)c3ccccc32)cc1 was read as H69AR growth 86K 58, Lung fibro prol 84 and HUVEC inhibit 85.
`COc1ccc(C2=Nn3c(nnc3-c3cccnc3)SC2)cc1OC` gave H69AR growth 86K 85, Lung fibro prol 45* and HUVEC inhibit 71.
`O=C(NC1CCCCC1)C(c1ccccc1)N(Cc1ccc2c(c1)OCO2)C(=O)c1cnsn1` (centres undefined) gave H69AR growth 86K 38*, Lung fibro prol 84 and HUVEC inhibit 87.
`CC1CCN(S(=O)(=O)c2ccc(NC(=O)CN3CCOCC3)cc2)CC1` gave H69AR growth 86K 102, Lung fibro prol 109 and HUVEC inhibit 108.
`CN(C=O)CP(=O)(O)CN1CCCCC1` gave H69AR growth 86K 86, Lung fibro prol 97 and HUVEC inhibit 102.
Screening COc1ccc(CN2C(=O)CN=C2Nc2cc(C)ccc2C)cc1 returned H69AR growth 86K 40*, Lung fibro prol 95 and HUVEC inhibit 79.
Screening CCc1ccc(OCCNC(=O)c2cccs2)cc1 returned H69AR growth 86K 90, Lung fibro prol 111 and HUVEC inhibit 110.
`COc1ccccc1S(=O)(=O)Cc1ccc(C(=O)N2CCN(c3cccc(Cl)c3)CC2)o1` gave H69AR growth 86K 9.4*, Jurkat viability 81*, Lung fibro prol 64 and HUVEC inhibit 59.
Cc1ccc(C)c(N2CCN(C(=O)c3ccc(CS(=O)(=O)c4ccccc4C)o3)CC2)c1 was read as H69AR growth 86K 15*, Jurkat viability 40*, Lung fibro prol 78 and HUVEC inhibit 54.
For Cc1ccc2[nH]c(=O)c(C(c3nnnn3C3CCCC3)N(Cc3cccnc3)Cc3ccco3)cc2c1 (centres undefined) the results were H69AR growth 86K 62, Jurkat viability -3, Lung fibro prol 90 and HUVEC inhibit 80.
Screening O=C(CCN1CCOCC1)c1ccc2c(c1)OCCO2 returned H69AR growth 86K 3.3*, Lung fibro prol 95 and HUVEC inhibit 95.
Cc1cccc(C(=O)O/N=C(\N)Cc2ccc([N+](=O)[O-])cc2)c1 was read as H69AR growth 86K 3.6*, Lung fibro prol 91 and HUVEC inhibit 59.
For CCN(CC)c1ccc2cc(C(=O)Nc3cccnc3N3CCOCC3)c(=O)oc2c1 the results were H69AR growth 86K 21*, Lung fibro prol 64 and HUVEC inhibit 60.
COCCOC(=O)c1[nH]c2c(c1C)C(=O)C(C(=O)OC)C(C)C2 (centres undefined) was read as H69AR growth 86K 81, Jurkat viability -8, Lung fibro prol 105 and HUVEC inhibit 96.
CC(C)OC(=O)CSc1nc(-c2ccc(F)cc2)cc(C(F)(F)F)n1 was read as H69AR growth 86K 70, Lung fibro prol 100 and HUVEC inhibit 102.
For COc1cccc(C2=CC(c3ccc(N(C)C)cc3)n3ncnc3N2)c1 (centres undefined) the results were H69AR growth 86K 95, Jurkat viability -1, Lung fibro prol 90 and HUVEC inhibit 87.
`COc1ccc(-n2ncc3c(NCc4ccc5c(c4)OCO5)ncnc32)cc1` gave H69AR growth 86K 6.2*, Jurkat viability 4, Lung fibro prol 68 and HUVEC inhibit 66.
`O=c1c2c(nc3c(-c4cccc(Br)c4)c[nH]n13)CCCC2` gave H69AR growth 86K 20*, Jurkat viability 0, Lung fibro prol 59 and HUVEC inhibit 45.
For CCC(=O)N1CCc2cc(S(=O)(=O)CCC(=O)Nc3ccc(CC)cc3)ccc21 the results were H69AR growth 86K 95, Jurkat viability 4, Lung fibro prol 103 and HUVEC inhibit 99.
For O=C(NC(=S)NNC(=O)c1ccccc1[N+](=O)[O-])c1ccccc1 the results were H69AR growth 86K 79, Lung fibro prol 88 and HUVEC inhibit 64.
`CC(C)(C)NC(=O)CSc1ncnc2c1nnn2Cc1ccccc1Cl` gave H69AR growth 86K 3.0*, Jurkat viability 12, Lung fibro prol 59 and HUVEC inhibit 89.
For C=Cn1ccnc1P(=S)(c1ccc2c(c1)c1ccccc1n2CC)c1nccn1C=C the results were H69AR growth 86K 13*, Lung fibro prol 52 and HUVEC inhibit 41.
Cc1cc(Cl)ccc1N=c1ssnc1Cl was read as H69AR growth 86K 2.2*, Lung fibro prol 101 and HUVEC inhibit 40.
Screening O=C(Nc1cccnc1)c1c(O)c2cccc3c2n(c1=O)CC3 returned H69AR growth 86K 15*, Jurkat viability 5, Lung fibro prol 100 and HUVEC inhibit 103.
Oc1c(C=NCc2ccc(F)cc2)[nH]c2ccc(Br)c(Cl)c12 was read as H69AR growth 86K 58, Lung fibro prol 96 and HUVEC inhibit 64.
CCC1CCCCN1C(=O)CSc1nc2c([nH]c3ccccc32)c(=O)n1C (centres undefined) was read as H69AR growth 86K 34*, Lung fibro prol 105 and HUVEC inhibit 85.
Screening CCOc1ccc(OC(=O)c2cccnc2)cc1 returned H69AR growth 86K 46, Jurkat viability 6, Lung fibro prol 102 and HUVEC inhibit 87.
Screening O=C(CSc1oc(-c2ccco2)nc1S(=O)(=O)c1ccc(Cl)cc1)NCC1CCCO1 (centres undefined) returned H69AR growth 86K 89, Lung fibro prol 98 and HUVEC inhibit 114.
For CS(=O)(=O)N1CCc2cc(S(=O)(=O)Nc3ccc4c(c3)OCCO4)ccc21 the results were Jurkat viability 28*.
Screening COc1cccc(NC(=O)CCc2nc(-c3ccccc3F)no2)c1 returned H69AR growth 86K 89, Lung fibro prol 100 and HUVEC inhibit 82.
For CC1(C)CC2CC(C)(CN2C(=O)c2cc(-c3ccccc3O)on2)C1 (centres undefined) the results were H69AR growth 86K 16*, Jurkat viability 1, Lung fibro prol 85 and HUVEC inhibit 91.
